Series [1] deals with RAW264.7. The series can be described thus: Inhibition of LPS-induced TNF-alpha production in mouse RAW264.7 cells. Type of series: functional, cell-based.
The subject of series [2] is RAW264.7. The series can be described thus: Inhibition of LPS-induced NO production in mouse RAW264.7 cells incubated 1 hr prior to LPS challenge measured after 20 hrs by Griess assay. Type of series: functional, cell-based. A digest of the protocol:
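RAW 264.7 cells seeded at 10^6 cells/mL and grown 20 h before compound (DMSO stock diluted 20-fold in medium). After 1 h pretreatment, LPS (10 μg/mL stock, 10 μL/well) added, then 20 h further incubation. Supernatant nitrite read by Griess reagent, 20 min at 23 °C, absorbance 550 nm, against 0–100 μM nitrite standards. Output expressed as % of solvent control; triplicate, mean and SD.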
(In general: Griess reagent forms a coloured azo dye with nitrite.)

Series [3] concerns RAW264.7. Briefly: Cytotoxicity against mouse RAW264.7 cells after 24 hrs by ATPLite assay. The following applies: RAW264.7, 24 h. Type of series: cell-based. A digest of the protocol: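 RAW 264.7 cells in colour-free DMEM with 10% FBS, 2 mM L-glutamine, 1 mM pyruvate, penicillin/streptomycin; 30 000 cells/well, compounds from DMSO stocks diluted 20-fold in medium, six concentrations; 24 h at 37 °C, 5% CO2. Cellular ATP read by ATPlite luminescence after lysis and 10 min dark adaptation. Chlorambucil as positive control; triplicate; EC50 from curve fit.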
(In general: ATP-based viability assays read luminescence as a measure of living cells.)

In another series the test system is NIH3T3. Briefly: Inhibition of A23187-induced prostaglandin E2 production in Swiss albino mouse 3T3 cells. Type of series: functional, cell-based.
Series [4] relates to Staphylococcus epidermidis. The series can be described thus: Antibacterial activity against Staphylococcus epidermidis. Type of series: functional, organism-based.
Series [5] in a line: Solubility of the compound. Type of series: physicochemical.
Series [6] relates to RAW264.7. The series can be described thus: Selectivity index, ratio of EC50 for mouse RAW264.7 cells to IC50 for mouse RAW264.7 cells assessed as LPS-induced NO production. Type of series: functional. The procedure, abridged: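 Index is cytotoxicity EC50 in RAW 264.7 cells (24 h ATPlite) divided by the IC50 for inhibition of LPS-induced nitrite production in the same cells (Griess readout).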

Series [7] has as its system Staphylococcus aureus. The series can be described thus: Antibacterial activity against methicillin-sensitive Staphylococcus aureus. Type of series: functional, organism-based.
Series [8] concerns Staphylococcus aureus. The series can be described thus: Antibacterial activity against methicillin-resistant Staphylococcus aureus. Type of series: functional, organism-based.
For the next series, the system named is Pseudomonas aeruginosa. Briefly: Antibacterial activity against Pseudomonas aeruginosa. Type of series: functional, organism-based.
In the next series the test system is Escherichia coli. The series can be described thus: Antibacterial activity against Escherichia coli. Type of series: functional, organism-based.

The source made the active and inactive calls. The calls are words filed in the database; no cut-off is given here.

For the molecule `C/C(=C\COc1ccc2ccc(=O)oc2c1)C1=C(CN2CCCC2C(=O)O)C(=O)C(C)(C)O1` (mixture of isomers), the inhibition result in the series on RAW264.7 [1] and in the series on NIH3T3 was “inactive” throughout. In the series with RAW264.7 [2], this molecule displayed an IC50 of 23.4 µM. The EC50 in the series on RAW264.7 [3] was found to be 74.7 µM. Besides, the outcome (in series [4]; with Staphylococcus aureus [7]; in the series with Staphylococcus aureus [8]; in the series on Pseudomonas aeruginosa; in the series on Escherichia coli) was inactive. This molecule registered a solubility in series [5] of 245 µg/mL. Besides, in the series with RAW264.7 [6], the “Selectivity Index” value is 3.2.

Broadly, the IC50 is the concentration needed to halve the response being measured. Low readings indicate greater potency in that assay, high ones weaker potency in that assay. In general, EC50 refers to the concentration that produces a half-maximal response. Usually solubility stands for the concentration that dissolves in the medium under given conditions. High values mean a readily soluble substance, low ones a poorly soluble substance.

(Values after ChEMBL document CHEMBL2407037, “Parvifloranines A and B, two 11-carbon alkaloids from Geijera parviflora” (J Nat Prod, 2013).)
